The source made the active and inactive calls.
Key:
[1] = (§1) Cytotoxicity against human MT4 cells after 96 hrs by MTT assay; format: cell-based; conditions: MT4 cells
Procedure, shortened: (§2)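 Exponentially growing mock-infected MT-4 seeded at 1 × 10^5 cells/mL in RPMI-1640 with 10% FCS, penicillin and streptomycin. Incubated with or without serial compound dilutions at 37 °C, 5% CO2. Viability by MTT after 96 h. CC50 = concentration reducing viability 50%.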

[2] = Cytotoxicity against MDBK cells after 48 to 96 hrs by MTT assay; format: cell-based, Bos taurus; conditions: cattle
Procedure, shortened: (§3)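 Mock-infected cells in maintenance medium, MDBK at 6 × 10^5 and BHK at 1 × 10^6 cells/mL initial density, with or without serial compound dilutions. Run in parallel with antiviral assays. Viability by MTT after 48–96 h at 37 °C, 5% CO2. CC50 = concentration reducing viability 50%.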

[3] = test system: Bovine viral diarrhea virus 1; test: Antiviral activity against Bovine viral diarrhea virus infected in MDBK cells assessed as inhibition of virus-induced cytopathicity after 3 to 4 days by MTT assay; format: functional, organism-based; conditions: Bovine viral diarrhea virus isolates and strains
[4] = test system: Yellow fever virus; test: Antiviral activity against Yellow fever virus infected in BHK-21 cells assessed as inhibition of virus-induced cytopathicity after 3 to 4 days by MTT assay; format: functional, organism-based
[5] = test system: Mammalian orthoreovirus 1; test: Antiviral activity against Reovirus-1 infected in BHK-21 cells assessed as inhibition of virus-induced cytopathicity after 3 to 4 days by MTT assay; format: functional, organism-based; conditions: Mammalian orthoreovirus 1, BHK-21
Procedure, shortened: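 BHK-21 cells seeded at 5 × 10^4 cells/well, grown overnight to confluent monolayers at 37 °C in 5% CO2, then infected at m.o.i. 0.01 in serum-free medium. One hour later, MEM Earle's with 1% final inactivated FCS added, with or without serial compound dilutions. Viability read by MTT after 3–4 days at 37 °C. EC50 is the concentration giving 50% protection from cytopathogenicity.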

[6] = (§4) Cytotoxicity against african green monkey Vero 76 cells by crystal violet staining; format: cell-based; conditions: chlorocebus sabaeus, Vero 76 cells
Procedure, shortened: (§5)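 Mock-infected Vero 76 seeded at 4 × 10^5 cells/mL, run in parallel with plaque assays, with or without serial compound dilutions. Cell number of monolayers determined by crystal violet staining. CC50 = concentration reducing viable cell number 50%.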

[7] = test system: Coxsackievirus B2; test: Antiviral activity against Coxsackie virus type B2 virus infected in african green monkey Vero-76 cells after 3 days by plaque reduction assay; format: functional, organism-based; conditions: Enterovirus B, Vero 76, 72 h
Procedure, shortened: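 Vero 76 cells seeded at 2 × 10^5 cells/well, grown overnight to confluence at 37 °C in 5% CO2, then infected at 50–100 PFU/well. Unadsorbed virus removed. Overlay of DMEM with 1% inactivated FCS and 0.75% methylcellulose, with or without serial compound dilutions. After 3 days at 37 °C, fixed and stained with crystal violet in PBS/50% ethanol; plaques counted. EC50 is the concentration reducing plaque number by 50%.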

[8] = test system: Respiratory syncytial virus; test: Antiviral activity against Respiratory syncytial virus A2 infected in Vero-76 cells after 5 days by plaque reduction assay; format: functional, organism-based; conditions: human respiratory syncytial virus, A2, Vero 76, 120 h
[9] = test system: Human alphaherpesvirus 1; test: Antiviral activity against HSV1 infected in Vero-76 cells after 3 days by plaque reduction assay; format: functional, organism-based; conditions: Human alphaherpesvirus 1, Vero 76, 72 h
[10] = Cytotoxicity against hamster BHK21 cells assessed as reduction in cell viability after 48 to 96 hrs by MTT assay; format: cell-based, Mesocricetus auratus, BHK-21; procedure, shortened: as §3
[11] = test system: Poliovirus 1; test: Antiviral activity against Human poliovirus 1 strain Sabin after 2 days by plaque reduction assay; format: functional; conditions: for EC50: Enterovirus C, 48 h
[12] = test system: Human immunodeficiency virus 1; test: Antiviral activity against HIV1 infected in human MT4 cells assessed as inhibition of virus-induced cytopathicity after 4 days by MTT assay; format: functional, organism-based
[13] = test system: Vesicular stomatitis virus; test: Antiviral activity against Vesicular stomatitis virus after 2 days by plaque reduction assay; format: functional, organism-based
[14] = test system: Vaccinia virus; test: Antiviral activity against Vaccinia virus after 3 days by plaque reduction assay; format: functional, organism-based; conditions: Orthopoxvirus vaccinia
[15] = test system: MT4; test: as §1; format: cell-based; conditions: mt4, 96 h; procedure, shortened: as §2
[16] = test system: Vero; test: as §4; format: cell-based; conditions: chlorocebus sabaeus, vero; procedure, shortened: as §5

SMILES | CC50 at 96 h [1] [µM] | CC50 ([2]; MDBK cells) [µM] | EC50 [3] [µM] | EC50 [4] [µM] | EC50 [5] [µM] | CC50 [6] [µM] | EC50 [7] [µM] | EC50 [8] [µM] | EC50 [9] [µM] | CC50 ([10]; BHK21 cells) [µM] | EC50 [11] [µM] | inhibition [12] | Activity [13] | Activity [14] | CC50 ([10]; bhk-21) [µM] | CC50 [15] [µM] | CC50 ([2]; mdbk) [µM] | CC50 [16] [µM] | Activity [11]
CN(C)CCCN(/N=N/c1ccccc1)c1cccc(C(F)(F)F)c1 | 14 | 38 | > 38 | ≥ 49 | > 49 | 20 | ≥ 20 | > 20 | 14 | 49 | > 20 | inactive | inactive | inactive |  |  |  |  | 
Nc1nc2c(ncn2COCCO)c(=O)[nH]1 [ACYCLOVIR] | > 100 | > 100 | > 100 | > 100 | > 100 | > 100 | > 100 | > 100 |  | > 100 | > 100 |  |  |  |  |  |  |  | 
C[C@@]1(O)[C@H](O)[C@@H](CO)O[C@H]1n1cnc2c(=O)[nH]c(N)nc21 [2'-B-METHYL-GUANOSINE] | > 100 | > 100 |  | 1.8 | 2.4 | > 100 |  | > 100 | > 100 |  | > 100 |  |  |  | 90 |  |  |  | 
NC(=O)c1ncn([C@@H]2O[C@H](CO)[C@@H](O)[C@H]2O)n1 [RIBAVIRIN] |  | > 100 | 7 | > 100 | > 100 | > 100 | > 100 | 7 | > 100 | > 100 | > 100 |  |  |  |  | 31 |  |  | 
CN(C)CCCNc1ccc(/N=N/c2cccc([N+](=O)[O-])c2)cc1 |  |  | 16 | 7 | > 20 |  | 11 | > 25 | 6 |  |  | inactive | inactive | inactive | 20 | 14 | 33 | 25 | inactive
CN(C)CCCNc1ccc(/N=N/c2c(F)cccc2F)cc1 |  |  | ≥ 20 | 10 | 12 |  | > 65 | > 65 | > 65 |  |  | inactive | inactive | inactive | 43 | 35 | 20 | 65 | inactive
Fc1ccc(F)c(/N=N/Nc2cccc(C(F)(F)F)c2)c1 |  |  | > 100 | 80 | > 100 |  | > 80 | 10 | > 80 |  | > 80 | inactive | inactive | inactive | > 100 | > 100 | > 100 | 80 | 

— ChEMBL document CHEMBL1154067, “Antiviral and cytotoxic activities of aminoarylazo compounds and aryltriazene derivatives” (Bioorg Med Chem, 2009)
